# Bioassay records deposited in PubChem by several laboratories.
# Hits are enriched below; roughly 4.5% of the tested compounds scored in any of these assays.
# MrgX1 allo act – allosterically activates human MrgX1 receptor signaling | Q96LB2 | B-score at 10 µM | MrgX1-HEK293, Fluo-4 calcium flux, FDSS; stronger effect = higher value | 0.63% of 310,000 active;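 active = plate-corrected calcium response at least 3 library SD above typical, normal starting fluorescence, not activating the receptor alone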;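 also: compound read alongside a low EC10 to EC30 dose of BAM8-22 agonist; peak minus trough fluorescence over baseline measured at the second addition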
# MrgX1 agonist – human MrgX1 receptor agonism, primary screen | Q96LB2 | B-score at 10 µM | 0.44% of 310,000 active | MrgX1-HEK293 cells, Fluo-4 calcium fluorescence, agonist mode; stronger effect = higher value;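 active = calcium response B-score plate-corrected fluorescence ratio at least 3 library SD, with starting fluorescence B-score inside 5 SD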
#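 Material: HEK293 cells stably expressing human MrgX1 receptor | Quantity: 15,000 cells per well | Times: Cells plated overnight, dye loaded 0.5 h 37 °C, 0.5 h room temperature | Measured by: Kinetic Fluo-4 NW fluorescence of intracellular calcium | Control set: Positive and negative controls per plate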
# RGS4 inh – inhibitors of human RGS4; P49798; HEK293 M3R/RGS4 inducible, Fluo-4 calcium flux; stronger effect = higher value; triggered by carbachol at its EC20; B-score at 10 µM; 0.45% of 310,000 active;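 active = B-score, a plate-corrected calcium signal, over three deviations above library mean, with baseline fluorescence within five deviations of library mean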;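 also: RGS4 expression induced by doxycycline in cells with stable M3 receptor; B-score is computed from the integrated fluorescence ratio over baseline after carbachol; higher B-score means a larger calcium signal and so more RGS4 inhibition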
# Target sequence (P49798 whole entry, looked up): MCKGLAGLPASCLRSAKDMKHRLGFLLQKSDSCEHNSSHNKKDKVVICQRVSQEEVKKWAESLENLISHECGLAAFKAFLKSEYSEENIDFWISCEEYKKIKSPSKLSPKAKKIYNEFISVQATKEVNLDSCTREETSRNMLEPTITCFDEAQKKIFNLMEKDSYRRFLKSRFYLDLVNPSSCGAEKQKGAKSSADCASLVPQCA
# PHOSPHO1 inh – inhibitors of human PHOSPHO1 phosphatase. 1.1% of 290,000 active. AID 1565. Q8TCT1. recombinant PHOSPHO1, absorbance phosphatase assay. inhibition, % at 13.3 µM; in the data active = inhibition above about 60%
# Target sequence (Q8TCT1 whole entry, looked up): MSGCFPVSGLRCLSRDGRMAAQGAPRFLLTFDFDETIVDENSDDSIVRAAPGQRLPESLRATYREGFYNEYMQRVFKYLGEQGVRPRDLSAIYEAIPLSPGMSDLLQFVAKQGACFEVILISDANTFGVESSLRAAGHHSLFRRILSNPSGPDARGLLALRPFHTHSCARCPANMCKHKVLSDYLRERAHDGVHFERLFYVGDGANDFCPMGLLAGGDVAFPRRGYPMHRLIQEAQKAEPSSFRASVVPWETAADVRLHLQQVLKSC
# RGS4 act – RGS4 potentiation or activation; AID 463111; 0.92% of 310,000 active; B-score at 10 µM; HEK293 M3R/inducible RGS4, carbachol calcium flux Fluo4; stronger effect = lower value;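 active = B-score of the integrated calcium signal more than 4 SD below the library mean, with starting fluorescence not abnormally high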;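 also: negative B-score means reduced calcium response which marks RGS4 activation or potentiation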
#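 System: HEK293 FlpIn-TREx cells, stable M3R, doxycycline-inducible RGS4. Timing: overnight RGS4 induction, 30 min dye load 37 °C, 20 min compound RT. Also added: carbachol, ECmax concentration. Measured by: Fluo4 fluorescence kinetic imaging of calcium. Evaluation: integrated calcium ratio converted to B score.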
# MrgX1 antagonist – blocks BAM8-22 activation of human MrgX1 receptor. B-score at 10 µM. 1.3% of 310,000 active. Q96LB2. MRGX1-HEK293 calcium flux, Fluo-4, BAM8-22 antagonism; stronger effect = lower value. AID 588676;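 active = calcium-response B-score plate-corrected more than 3 library SD below zero, starting fluorescence within 5 deviations, no agonist response on first addition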;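 also: peak minus trough fluorescence over baseline after final BAM8-22 challenge near maximal dose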
# Numbers without * were called inactive; i = inactive; nt = no result shown.
SMILES,MrgX1 allo act,MrgX1 agonist,RGS4 inh,PHOSPHO1 inh,RGS4 act,MrgX1 antagonist
COC(=O)C1=C(c2cccc(OC)c2OC)C[C@@H]2CC[C@H]1N2C(=O)NC(C)C,i,i,i,nt,i,i
Cn1cc(/C=C2\C(=O)NC(=O)N(c3ccccc3)C2=O)c2ccccc21,i,i,i,39,-7.8*,i
O=C1C(c2ccccc2)=C(N2CC2)c2ccccc21,i,i,i,18,i,i
O=C1NC(=O)N(c2ccccc2)C(=O)/C1=C/C=C/c1ccco1,i,i,i,37,i,i
Cc1ccc(/C=C2/C(=O)NC(=O)N(CC3CCCO3)C2=O)s1 (stereo unspecified),i,i,i,-4,i,i
O=C1/C(=C\c2cc3c(cc2Cl)OCO3)N2CCC1CC2,i,i,i,-30,i,i
COc1cc(N2CCOCC2)ccc1/C=C1\C(=O)NC(=O)N(Cc2cccs2)C1=O,i,i,i,-11,i,i
CC[C@@H]1C(=O)OC[C@@H]1Cc1cncn1C,8.7*,i,nt,nt,nt,i
CN1C(=O)/C(=C/C=C/c2ccco2)C(=O)NC1=S,i,i,i,-59,i,i
COc1ccc(C(=O)C2CN(C)CC2c2ccc(Cl)cc2)cc1 (stereo unspecified),i,i,i,-13,-7.2*,i
O=c1[nH]oc2c1CCNC2,i,i,nt,nt,nt,i
C#C[C@]1(O)CC[C@H]2[C@@H]3CCC4=Cc5nc6nc7ccccc7n6cc5C[C@]4(C)[C@H]3CC[C@@]21C,i,i,nt,nt,nt,i
C=C1C(=O)O[C@@H]2C[C@@H](C)[C@@H]3C4OC4C(=O)[C@@]3(C)[C@@H](O)[C@H]12 (stereo partly specified),i,i,5.2*,26,i,i
CCN(CC)c1ccc(CNCCc2ccccc2F)cc1,i,i,i,-9,-7*,i
Cc1cc(N2CCCC2)ccc1C=C(C#N)C#N,i,i,i,-1,i,-5.5*
C[N+]12CCC(CC1)C(C(O)(c1ccccc1)c1cccs1)C2 (stereo unspecified),i,i,i,-10,-7.7*,i
O=C(O)c1ccc(-[n+]2c(-c3ccccc3)cc(-c3ccccc3)cc2-c2ccccc2)cc1,i,i,i,nt,i,i
C=CCn1c(O)c(/C=N/NC(=O)c2ccncc2)c(=O)[nH]c1=O,i,i,i,32,i,i
C[C@H]1CCC[C@H](O)CCCCCc2cc(O)cc(O)c2C(=O)O1,i,i,i,-12,i,i
CC1CCC2C(C)C(=O)OC3OC4(C)CCC1C32OO4 (stereo unspecified),i,i,i,24,i,i
CC(C)N1CCN(Cc2cccc([N+](=O)[O-])c2)CC1,i,i,i,-8,i,i
CCOc1cc(CNCCc2c[nH]c3ccccc23)cc(Cl)c1OC,i,i,i,35,i,i
CN1/C(=C\C=C\C2=[N+](C)c3ccc4ccccc4c3C2(C)C)C(C)(C)c2ccccc21,i,i,nt,25,nt,i
Clc1ccc(OCC#CCN2CCCCCC2)cc1,i,i,i,51,-7*,i
C/C=C1/CC(C)C(C)(O)C(=O)OCC2CCN3CCC(OC1=O)C23 (stereo unspecified),i,i,i,-6,-8.2*,i
SMILES,MrgX1 allo act,MrgX1 agonist,RGS4 inh,PHOSPHO1 inh,RGS4 act,MrgX1 antagonist
Cc1cc(C=C2C(=O)N(C)C(=S)N(C)C2=O)c(C)n1C1CCCCC1,i,47*,i,65*,i,i
CC1Oc2cc3c(-c4c(O)cc(O)c5c(O)c6c(cc45)OC(C)C(C)C6=O)c(O)cc(O)c3c(O)c2C(=O)C1C (stereo unspecified),i,i,i,17,i,-5.9*
COc1ccc(C(=O)O/N=C(/C(N)=O)P(=O)(OC(C)C)OC(C)C)cc1,i,i,i,48,-7.7*,i
Cc1cc(OCC(=O)NC(Cc2ccc(Cl)cc2)C(=O)O)c2c3c(c(=O)oc2c1)CCC3 (stereo unspecified),i,i,i,-13,i,i
CCN(CC)c1ccc(/C=N/c2sc3c(c2C#N)C2CCN3CC2)c(O)c1,17*,i,nt,-4,nt,i
Brc1ccc(-[n+]2c(-c3ccccc3)cc(-c3ccccc3)cc2-c2ccccc2)cc1,i,i,i,nt,-8.6*,i
CC(=O)N1CC(=O)Nc2ccc(Cl)cc2C1c1ccccc1 (stereo unspecified),i,i,i,20,i,i
O=C1NC(=O)N(c2ccc(Cl)cc2)C(=O)/C1=C\c1ccc(Sc2nc3ccccc3[nH]2)o1,17*,i,i,-13,i,i
CCOc1cc2c(cc1OCC)-n1cccc1C(c1ccc(OC)cc1)NC2 (stereo unspecified),i,i,i,-4,i,-8.4*
COC(=O)C1=C(c2cc3ccccc3o2)C[C@@H]2CC[C@H]1N2C(=O)NCc1ccc(C(F)(F)F)cc1,9.2*,i,i,nt,i,i
CN1CCN(CCOC2c3ccccc3CSc3ccc(Cl)cc32)CC1 (stereo unspecified),i,i,i,-4,i,-9.4*
CCCCCCOc1ccc(CN2CCN(CCO)CC2)cc1,i,i,i,14,-7.3*,i
Cc1c(OC(=O)N(C)C)ccc2c1O/C(=C\c1ccco1)C2=O,i,i,i,35,i,i
CC(C)(C)c1ccc(C(=O)C2CCCN(C3CCC3)C2)cc1 (stereo unspecified),i,i,i,60*,i,i
Cc1cc(OC(=O)c2ccco2)c2c3c(c(=O)oc2c1)CCCC3,i,i,i,0,i,i
COc1ccc(-c2cc(-c3ccccc3)[n+](C)c(-c3ccccc3)c2)cc1,i,i,i,6,i,i
NNC(N)=O,i,i,nt,nt,nt,i
Cc1ccc(/C=C2/C(=O)NC(=O)N(Cc3ccc(F)cc3)C2=O)o1,i,i,11*,13,i,i
O=C1C(=O)c2ccccc2-c2ccccc21,i,i,i,100*,i,i
CCCCOc1ccc(CN2CCN(CCO)CC2)cc1,i,i,i,17,i,i
Cc1ccc(CNCCc2ccccc2F)cc1,i,i,i,11,i,i
